Experiments:
Sigma 2 receptor = test: Displacement of [3H]ditolylguanidine from sigma 2 receptor in Sprague-Dawley rat liver membrane; type: cell membranes
Cavia porcellus = organism: Cavia porcellus; test: Displacement of [3H]MK-801 from NMDA receptor in guinea pig brain membrane at 10 uM; type: cell membranes
Summary of the method: (§1)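 Single-point screen: percent inhibition of radioligand binding to guinea pig brain membranes with test compound at 10 µM.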

[1] = molecular target: Kappa-type opioid receptor (Cavia porcellus, UniProt P41144); test: Displacement of [3H]U-69593 from kappa opioid receptor in guinea pig brain membrane; type: cell membranes
Kappa-type opioid receptor, sequence (P41144 whole entry): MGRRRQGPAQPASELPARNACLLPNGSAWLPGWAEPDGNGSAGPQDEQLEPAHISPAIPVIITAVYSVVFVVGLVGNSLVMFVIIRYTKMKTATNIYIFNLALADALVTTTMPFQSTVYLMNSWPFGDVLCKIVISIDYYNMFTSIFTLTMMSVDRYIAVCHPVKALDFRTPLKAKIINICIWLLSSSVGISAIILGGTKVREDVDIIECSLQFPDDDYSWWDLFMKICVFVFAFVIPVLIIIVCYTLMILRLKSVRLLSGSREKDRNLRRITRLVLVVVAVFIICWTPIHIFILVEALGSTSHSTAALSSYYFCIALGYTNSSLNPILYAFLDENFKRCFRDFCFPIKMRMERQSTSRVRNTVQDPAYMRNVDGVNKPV

[2] = molecular target: Mu-type opioid receptor (Cavia porcellus) (UniProt P97266); test: Displacement of [3H]DAMGO from mu opioid receptor in guinea pig brain membrane at 10 uM; type: cell membranes; summary of the method: as §1
Mu-type opioid receptor (Cavia porcellus), sequence (P97266 whole entry): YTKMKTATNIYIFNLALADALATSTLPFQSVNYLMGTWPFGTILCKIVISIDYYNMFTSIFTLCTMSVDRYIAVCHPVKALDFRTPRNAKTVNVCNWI

[3] = molecular target: Sigma non-opioid intracellular receptor 1 (Cavia porcellus, UniProt Q60492); test: Displacement of [3H](+)-pentazocine from sigma 1 receptor in guinea pig brain membrane; type: cell membranes
Sigma non-opioid intracellular receptor 1, sequence (Q60492 whole entry): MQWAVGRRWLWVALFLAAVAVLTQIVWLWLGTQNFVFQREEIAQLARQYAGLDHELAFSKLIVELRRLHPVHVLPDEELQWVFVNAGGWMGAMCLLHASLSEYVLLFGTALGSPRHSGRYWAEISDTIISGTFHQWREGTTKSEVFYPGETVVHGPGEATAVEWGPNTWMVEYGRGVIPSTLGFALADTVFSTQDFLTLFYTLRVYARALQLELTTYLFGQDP

[4] = molecular target: Kappa-type opioid receptor (Cavia porcellus) (UniProt P41144); test: Displacement of [3H]U-69593 from kappa opioid receptor in guinea pig brain membrane at 10 uM; type: cell membranes
Kappa-type opioid receptor (Cavia porcellus), sequence (P41144 whole entry): as the sequence (P41144 whole entry) above
Summary of the method: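 Single-concentration test reported as percent inhibition of [3H]-U-69593 binding to guinea pig brain membranes. All experiments run in triplicate. Glass fibre filters presoaked 2 h at 4 °C in 0.5% polyethylenimine, then harvested by filtration. Bound radioactivity counted by liquid scintillation at 66% counting efficiency.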

[5] = Displacement of [3H]MK-801 from NMDA receptor in guinea pig brain membrane; type: cell membranes, Cavia porcellus
Mu-type opioid receptor = Mu-type opioid receptor (Cavia porcellus, UniProt P97266); test: Displacement of [3H]DAMGO from mu opioid receptor in guinea pig brain membrane; type: cell membranes
Mu-type opioid receptor, sequence (P97266 whole entry): as the sequence (P97266 whole entry) above

[6] = molecular target: Sigma non-opioid intracellular receptor 1 (Cavia porcellus) (UniProt Q60492); test: Selectivity for guinea pig sigma 1 receptor over rat sigma 2 receptor
Sigma non-opioid intracellular receptor 1 (Cavia porcellus), sequence (Q60492 whole entry): as the sequence (Q60492 whole entry) above

Row | SMILES | Ki (Sigma 2 receptor) [nM] | inhibition (Cavia porcellus) [%] | Ki [1] [nM] | inhibition [2] [%] | Ki [3] [nM] | inhibition [4] [%] | Ki [5] [nM] | Ki (Mu-type opioid receptor) [nM] | Selectivity ratio [6]
1 | COC1CCC2CN(CCc3ccccc3)C1CN2Cc1ccccc1 (centres undefined) | 297 | 50.5 | 5020 | 68.6 | 76 | – | – | – | –
2 | CN1CC2CCC(O)C1CN2Cc1ccccc1 (single isomer, unassigned; form 1) [listing 1 of 2 here] | – | 13.7 | – | 4.7 | – | 13.2 | – | – | –
3 | c1ccc(C2(N3CCCCC3)CCCCC2)cc1 [PHENCYCLIDINE] | – | – | – | – | – | – | 28 | – | –
4 | CN1CC2CCC(O)C1CN2Cc1ccccc1 (single isomer, unassigned; form 1) [listing 2 of 2 here] | 2890 | – | – | – | 4970 | – | – | – | –
5 | CO[C@@H]1CC[C@H]2CN(C)[C@@H]1CN2Cc1ccccc1 | 327 | 8.7 | 3590 | 21.5 | 1350 | – | – | – | –
6 | OC1CCC2CN(CCc3ccccc3)C1CN2Cc1ccccc1 (single isomer, unassigned) | 588 | 20.6 | 1290 | – | 29.5 | – | – | 4050 | –
7 | c1ccc(CCN2CC3CCC(OCc4ccccc4)C2CN3Cc2ccccc2)cc1 (centres undefined) | 628 | 16.4 | 2230 | 34.8 | 175 | – | – | – | –
8 | CCCCN1CC2CCC(O)C1CN2Cc1ccccc1 (centres undefined) | 447 | 52.3 | 1600 | 37.9 | 23.4 | – | – | – | –
9 | CN1C[C@@H]2CC[C@@H](OCc3ccccc3)[C@H]1CN2Cc1ccccc1 | 30.4 | 0 | 585 | 70.4 | 16.2 | – | – | – | –
10 | CN1CC2CCC(O)C1CN2Cc1ccccc1 (single isomer, unassigned; form 2) [listing 1 of 2 here] | – | 21 | – | 8.5 | – | 12.6 | – | – | –
11 | CCCCN1CC2CCC(OC)C1CN2Cc1ccccc1 (centres undefined) | 219 | 55.5 | 157 | 37.4 | 13.2 | – | – | – | 16
12 | CN[C@]1(c2ccccc2Cl)CCCCC1=O [ESKETAMINE] | – | – | – | – | – | – | 108 | – | –
13 | O[C@@H]1CCC2CN(CCc3ccccc3)C1CN2Cc1ccccc1 (some centres undefined) | 343 | 21.9 | 2460 | – | 33.3 | – | – | 4960 | –
14 | CCCCN1CC2CCC(OCc3ccccc3)C1CN2Cc1ccccc1 (centres undefined) | 820 | 21.5 | 1110 | – | 39.5 | – | – | 3320 | 21
15 | COC1(OC)CC[C@H]2CN(C)[C@@H]1CN2Cc1ccccc1 | 1830 | 44.3 | > 10000 | 27.6 | 3500 | – | – | – | –
16 | CN1CC2CCC(O)C1CN2Cc1ccccc1 (single isomer, unassigned; form 2) [listing 2 of 2 here] | 4180 | – | – | – | 2400 | – | – | – | –
